Data from ChEMBL document CHEMBL3259640 (J Med Chem, 2014).
The source made the active and inactive calls. No cut-off for these calls is given here.

Tests used:
MDA-MB-231 [1] = experiment: Antiproliferative activity against human MDA-MB-231 cells assessed as cell viability after 96 hrs by CellTiter96 assay; type: functional, cell-based; settings: MDA-MB-231, 96 h
MDA-MB-468 [2] = experiment: Growth inhibition of human MDA-MB-468 cells; type: functional
[3] = molecular target: T1, Kinetochore protein NDC80 homolog (Homo sapiens) (UniProt O14777); experiment: Inhibition of Hec1/Nek2 interaction in human MDA-MB-468 cells assessed as reduction in Hec1 level at 100 nM by western blot analysis; type: cell-based
T1 sequence (whole entry): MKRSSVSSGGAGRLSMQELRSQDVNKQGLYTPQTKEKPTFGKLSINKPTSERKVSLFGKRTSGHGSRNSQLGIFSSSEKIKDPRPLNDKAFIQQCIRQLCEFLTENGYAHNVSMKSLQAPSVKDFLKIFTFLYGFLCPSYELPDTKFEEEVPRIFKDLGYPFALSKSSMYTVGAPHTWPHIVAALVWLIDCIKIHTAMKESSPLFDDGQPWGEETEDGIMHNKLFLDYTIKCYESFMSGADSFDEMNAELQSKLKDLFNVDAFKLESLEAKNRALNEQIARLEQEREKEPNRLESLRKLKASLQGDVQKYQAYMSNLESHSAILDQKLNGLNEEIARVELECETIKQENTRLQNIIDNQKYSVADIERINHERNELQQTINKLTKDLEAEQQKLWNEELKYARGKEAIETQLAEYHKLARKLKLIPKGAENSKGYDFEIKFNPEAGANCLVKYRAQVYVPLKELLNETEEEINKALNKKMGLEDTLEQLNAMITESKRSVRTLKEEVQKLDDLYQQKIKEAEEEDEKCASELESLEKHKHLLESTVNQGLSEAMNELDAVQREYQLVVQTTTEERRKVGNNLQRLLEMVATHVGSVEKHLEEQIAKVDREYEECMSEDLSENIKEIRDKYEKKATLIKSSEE
Procedure, shortened: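 MDA-MB-468 cells treated with compound at 100 nM, with or without MG132 at 500 nM. Lysates made in SDS sample buffer, run on SDS-PAGE and blotted to PVDF. Primary antibodies applied in 3% BSA-TBST, with HRP secondaries and enhanced chemiluminescence detection for Hec1 and Nek2.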

[4] = molecular target: T1, Kinetochore protein NDC80 homolog (Homo sapiens); experiment: Inhibition of Hec1/Nek2 interaction in human K562 cells assessed as induction of Nek2 degradation at 10 nM after 24 hrs by western blot analysis; type: cell-based
Procedure, shortened: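 K562 cells exposed to DMSO or to 10, 100 or 1000 nM for 24 h. Nek2 and Hec1 detected by western blot in SDS sample buffer lysates, with actin as loading control and ECL detection.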

MDA-MB-468 [5] = experiment: Induction of mitotic abnormalities in human MDA-MB-468 cells assessed as proportion of cells displaying chromosomal misalignment at 10 nM after 48 hrs by immunofluorescent staining based microscopy (reference value: 21.4%); type: functional
HCT-116 = experiment: Growth inhibition of human HCT116 cells; type: functional
[6] = molecular target: Receptor-type tyrosine-protein kinase FLT3 (Homo sapiens, UniProt P36888); experiment: Inhibition of FLT3 (unknown origin) assessed as [33P] incorporation in substrate by TopCount microplate scintillation counting analysis
HeLa [7] = experiment: Induction of apoptosis in human HeLa cells assessed as reduction in Bcl-2 protein expression at 1 uM after 24 to 48 hrs by western blot analysis; type: functional, cell-based
Procedure, shortened: (§1)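 HeLa cells given 1.0 μM compound, DMSO, or paclitaxel 100 nM for 24 and 48 h. Lysates made in SDS sample buffer, run on SDS-PAGE and transferred to PVDF. Blots probed for cleaved caspase-3, cleaved PARP, Bcl-2, Mcl-1 and XIAP, with actin as loading control, and detected by HRP-linked ECL.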

HeLa [8] = experiment: Induction of apoptosis in human HeLa cells assessed as reduction in Mcl-1 protein expression at 1 uM after 24 to 48 hrs by western blot analysis; type: functional, cell-based; procedure, shortened: as §1
[9] = molecular target: Serine/threonine-protein kinase mTOR (Homo sapiens, UniProt P42345); experiment: Inhibition of mTOR (unknown origin) assessed as [33P] incorporation in substrate by TopCount microplate scintillation counting analysis
[10] = molecular target: Serine/threonine-protein kinase B-raf (Homo sapiens, UniProt P15056, V600E); experiment: Inhibition of B-Raf V600E mutant (unknown origin) assessed as [33P] incorporation in substrate by TopCount microplate scintillation counting analysis
HeLa [11] = experiment: Induction of apoptosis in human HeLa cells assessed as increase in cleaved caspase-3 level at 1 uM after 24 to 48 hrs by western blot analysis; type: functional, cell-based; procedure, shortened: as §1
[12] = Growth inhibition of human PLC/PRF/5 cells; type: functional
[13] = molecular target: Serine/threonine-protein kinase Chk1 (Homo sapiens, UniProt O14757); experiment: Inhibition of CHK1 (unknown origin) assessed as [33P] incorporation in substrate by TopCount microplate scintillation counting analysis
[14] = Growth inhibition of HUVEC; type: cell-based; settings: human
[15] = molecular target: T1, Kinetochore protein NDC80 homolog (Homo sapiens); experiment: Inhibition of Hec1/Nek2 interaction in human K562 cells assessed as reduction in coimmunoprecipitated Hec1 level at 100 nM after 16 hrs by co-immunoprecipitation assay in presence of 500 nM proteasome inhibitor MG132; type: cell-based
[16] = molecular target: T1, Kinetochore protein NDC80 homolog (Homo sapiens); experiment: Inhibition of Hec1/Nek2 interaction in human K562 cells assessed as reduction in coimmunoprecipitated Hec1 level at 100 nM after 16 hrs by co-immunoprecipitation assay; type: cell-based
MDA-MB-231 [17] = experiment: Antitumor activity against human MDA-MB-231 cells xenografted in BALB/c nu/nu mouse assessed as tumor volume at 20 mg/kg, iv qd for 28 days relative to control; type: functional
Procedure, shortened: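 Female BALB/c nu/nu mice, 5–8 weeks old, implanted subcutaneously in the right flank with 1 × 10⁷ MDA-MB-231 cells in matrigel. Dosing began at about 100 mm³ mean tumour volume; 5 mice/group. Arms: vehicle (5% DMSO, 10% Cremophor in water) IV once daily, 20 mg/kg IV once daily, or 150 mg/kg PO twice daily, for 28 days. Caliper volumes and body weight every 2 days; T/C on day 28.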

[18] = Growth inhibition of human WI38 cells; type: cell-based; settings: WI-38 cells
[19] = Clearance in Sprague-Dawley rat at 2 mg/kg, iv compound formulated with 5% DMSO, 10% cremophor and 85% water by LC-MS/MS analysis; type: ADME, organism-based; parameters: dose 2 mg/kg, route intravenous; settings: in vivo
Mus musculus = experiment: Toxicity in BALB/c nu/nu mouse xenografted with human MDA-MB-231 cells assessed as body weight loss at 150 mg/kg, po bid for 28 days; type: organism-based; parameters: dose 150 mg/kg, route oral; settings: in vivo, 672 h
Procedure, shortened: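 Female BALB/c nu/nu mice, 5–8 weeks old, implanted subcutaneously in the right flank with 1 × 10⁷ MDA-MB-231 cells in matrigel. Treatment began at about 100 mm³ tumor volume; 5 mice per group. Dosing for 28 days: IV 20 mg/kg once daily or PO 150 mg/kg twice daily, in 5% DMSO/10% Cremophor in H₂O; vehicle controls included. Body weight and tumor size (caliper) recorded every 2 days.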

Receptor-type tyrosine-protein kinase FLT3, sequence (P36888 whole entry): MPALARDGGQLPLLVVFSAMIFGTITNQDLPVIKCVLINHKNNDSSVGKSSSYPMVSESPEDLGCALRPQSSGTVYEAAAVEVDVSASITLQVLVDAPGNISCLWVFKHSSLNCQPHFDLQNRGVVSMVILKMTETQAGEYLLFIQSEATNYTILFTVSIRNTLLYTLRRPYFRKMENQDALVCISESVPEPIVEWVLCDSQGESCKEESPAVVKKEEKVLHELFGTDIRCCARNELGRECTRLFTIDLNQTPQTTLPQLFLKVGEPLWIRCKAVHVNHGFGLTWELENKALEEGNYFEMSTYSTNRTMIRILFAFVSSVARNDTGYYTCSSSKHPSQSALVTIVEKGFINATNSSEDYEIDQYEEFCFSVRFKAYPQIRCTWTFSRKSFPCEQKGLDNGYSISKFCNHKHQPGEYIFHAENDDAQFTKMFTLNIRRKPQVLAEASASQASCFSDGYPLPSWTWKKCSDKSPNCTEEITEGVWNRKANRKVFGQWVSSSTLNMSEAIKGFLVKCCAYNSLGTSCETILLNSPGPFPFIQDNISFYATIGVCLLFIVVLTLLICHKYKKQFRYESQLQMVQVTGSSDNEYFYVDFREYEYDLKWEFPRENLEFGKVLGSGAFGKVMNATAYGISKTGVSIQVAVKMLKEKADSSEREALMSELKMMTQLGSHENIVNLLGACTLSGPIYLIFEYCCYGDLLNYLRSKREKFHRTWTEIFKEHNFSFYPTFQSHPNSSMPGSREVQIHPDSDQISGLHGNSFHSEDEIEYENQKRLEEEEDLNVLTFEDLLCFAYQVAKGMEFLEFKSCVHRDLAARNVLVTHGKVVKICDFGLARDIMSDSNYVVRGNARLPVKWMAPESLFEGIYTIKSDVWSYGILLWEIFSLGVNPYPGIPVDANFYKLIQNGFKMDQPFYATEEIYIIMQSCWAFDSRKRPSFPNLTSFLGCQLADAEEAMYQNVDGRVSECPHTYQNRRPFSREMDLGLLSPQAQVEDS
Serine/threonine-protein kinase Chk1, sequence (O14757 whole entry): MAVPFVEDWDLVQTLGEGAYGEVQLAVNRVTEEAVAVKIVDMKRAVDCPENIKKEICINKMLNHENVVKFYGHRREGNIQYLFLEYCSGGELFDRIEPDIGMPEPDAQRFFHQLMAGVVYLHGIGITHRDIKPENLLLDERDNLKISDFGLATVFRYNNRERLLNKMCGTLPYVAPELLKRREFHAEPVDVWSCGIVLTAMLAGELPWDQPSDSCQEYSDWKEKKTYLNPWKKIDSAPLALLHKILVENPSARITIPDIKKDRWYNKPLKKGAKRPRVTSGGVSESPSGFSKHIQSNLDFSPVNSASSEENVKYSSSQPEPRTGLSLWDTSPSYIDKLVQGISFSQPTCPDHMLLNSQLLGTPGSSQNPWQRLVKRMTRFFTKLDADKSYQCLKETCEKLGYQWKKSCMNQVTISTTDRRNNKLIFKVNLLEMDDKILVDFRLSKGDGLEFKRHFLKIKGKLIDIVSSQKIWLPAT
Serine/threonine-protein kinase B-raf, sequence (P15056 2-766 V600E limits assumed): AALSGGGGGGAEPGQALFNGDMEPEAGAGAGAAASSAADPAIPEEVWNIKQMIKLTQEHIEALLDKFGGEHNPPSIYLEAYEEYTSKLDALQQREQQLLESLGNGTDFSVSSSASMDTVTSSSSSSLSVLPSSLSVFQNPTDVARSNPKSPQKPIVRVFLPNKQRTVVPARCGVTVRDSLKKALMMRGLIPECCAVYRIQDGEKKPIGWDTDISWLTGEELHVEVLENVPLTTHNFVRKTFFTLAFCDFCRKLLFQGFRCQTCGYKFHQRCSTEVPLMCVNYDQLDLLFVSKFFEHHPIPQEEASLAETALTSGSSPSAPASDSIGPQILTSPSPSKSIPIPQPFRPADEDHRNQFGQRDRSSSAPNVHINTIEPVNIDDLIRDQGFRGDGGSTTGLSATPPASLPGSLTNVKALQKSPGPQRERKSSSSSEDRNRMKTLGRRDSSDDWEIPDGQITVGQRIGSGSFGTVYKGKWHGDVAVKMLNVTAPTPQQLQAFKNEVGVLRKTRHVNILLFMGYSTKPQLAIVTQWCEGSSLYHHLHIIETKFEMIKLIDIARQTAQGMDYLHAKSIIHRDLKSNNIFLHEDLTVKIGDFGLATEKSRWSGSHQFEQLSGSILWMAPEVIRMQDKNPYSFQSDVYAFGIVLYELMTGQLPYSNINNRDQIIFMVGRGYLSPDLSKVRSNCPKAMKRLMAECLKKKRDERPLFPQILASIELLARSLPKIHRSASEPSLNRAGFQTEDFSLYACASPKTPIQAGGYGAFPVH

COc1ccc(Oc2cc(C)c(-c3csc(NC(=O)c4ccnc(F)c4)n3)c(C)c2)cc1
IC50 (MDA-MB-231 [1]): 20 nM | GI50 (MDA-MB-468 [2]): 29.6 nM | inhibition [3]: Active | Activity [4]: inactive | Activity (MDA-MB-468 [5]): 23.9% | GI50 (HCT-116): 34.1 nM | IC50 [6]: > 10000 nM | inhibition (HeLa [7]): Active | inhibition (HeLa [8]): Active | IC50 [9]: > 10000 nM | IC50 [10]: > 10000 nM | Activity (HeLa [11]): Active | GI50 [12]: 79.6 nM | IC50 [13]: > 10000 nM | GI50 [14]: > 9000 nM | inhibition [15]: Active | inhibition [16]: Active | T/C (MDA-MB-231 [17]): 32% | GI50 [18]: > 9000 nM | clearance [19]: 1.22 mL/min/kg | Activity (Mus musculus): < 5%
